Laboratory results published in ChEMBL document CHEMBL1629657, “In vitro antimicrobial activity of a new cephalosporin, ceftaroline, and determination of quality control ranges for MIC testing” (2009).
In brackets after ≈: the same amount, converted by molar mass.

Key:
Type in all cases: functional
[1] = system: Providencia stuartii; assay: Antimicrobial activity against Proteus stuartii by broth microdilution method
In short: (§1)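 Clinical isolates were tested by CLSI broth microdilution in unsupplemented cation-adjusted Mueller-Hinton broth. The read-out was the MIC, reported as MIC90 (μg/ml) per species or phenotypic group. Ceftriaxone, levofloxacin and imipenem were run in parallel as comparators.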

[2] = system: Proteus vulgaris; assay: Antimicrobial activity against Proteus vulgaris by broth microdilution method; in short: as §1
[3] = system: Serratia marcescens; assay: Antimicrobial activity against Serratia marcescens by broth microdilution method; in short: as §1
[4] = system: Shigella sp.; assay: Antimicrobial activity against Shigella spp. by broth microdilution method; in short: as §1
[5] = system: Salmonella sp.; assay: Antimicrobial activity against Salmonella spp. by broth microdilution method; in short: as §1
[6] = system: Burkholderia cepacia; assay: Antimicrobial activity against Burkholderia cepacia by broth microdilution method; in short: as §1
[7] = system: Pseudomonas aeruginosa; assay: Antimicrobial activity against Pseudomonas aeruginosa by broth microdilution method; in short: as §1
[8] = system: Pseudomonas aeruginosa; assay: Antimicrobial activity against multidrug resistant Pseudomonas aeruginosa by broth microdilution method
In short: (§2)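 Isolates of the stated resistance phenotype were tested by CLSI broth microdilution in unsupplemented cation-adjusted Mueller-Hinton broth. Ceftaroline was compared with ceftriaxone, levofloxacin and imipenem. Activity was expressed as MICs (MIC90 in μg/ml).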

[9] = system: Stenotrophomonas maltophilia; assay: Antimicrobial activity against Stenotrophomonas maltophilia by broth microdilution method; in short: as §1
[10] = system: Moraxella catarrhalis; assay: Antimicrobial activity against Moraxella catarrhalis by broth microdilution method; in short: as §1
[11] = system: Haemophilus influenzae; assay: Antimicrobial activity against beta-lactamase-negative Haemophilus influenzae by broth microdilution method
In short: (§3)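 CLSI broth microdilution in Haemophilus test medium (cation-adjusted Mueller-Hinton base) against clinical H. influenzae isolates of the stated phenotype. Ceftaroline was compared with ceftriaxone, levofloxacin and imipenem. Activity was expressed as MICs (MIC90 in μg/ml).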

[12] = system: Haemophilus influenzae; assay: Antimicrobial activity against beta-lactamase-positive Haemophilus influenzae by broth microdilution method
In short: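 H. influenzae isolates were tested by CLSI broth microdilution using Haemophilus test medium. The MIC was read and MIC90 (μg/ml) reported for the group. Ceftriaxone, levofloxacin and imipenem served as comparators.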

[13] = system: Haemophilus influenzae; assay: Antimicrobial activity against beta-lactamase-negative ampicillin resistant Haemophilus influenzae by broth microdilution method; in short: as §3
[14] = system: Staphylococcus aureus; assay: Antimicrobial activity against methicillin-resistant Staphylococcus aureus by broth microdilution method; in short: as §2
[15] = system: Staphylococcus aureus; assay: Antimicrobial activity against methicillin-susceptible Staphylococcus aureus by broth microdilution method; in short: as §1
[16] = system: Staphylococcus aureus; assay: Antimicrobial activity against vancomycin-intermediate Staphylococcus aureus by broth microdilution method; in short: as §1
[17] = system: Staphylococcus aureus; assay: Antimicrobial activity against vancomycin-resistant Staphylococcus aureus by broth microdilution method; in short: as §2
[18] = system: Staphylococcus; assay: Antimicrobial activity against methicillin-resistant coagulase-negative Staphylococcus by broth microdilution method; in short: as §2
[19] = system: Staphylococcus; assay: Antimicrobial activity against methicillin-susceptible coagulase-negative Staphylococcus by broth microdilution method; in short: as §1
[20] = system: Enterococcus faecalis; assay: Antimicrobial activity against Enterococcus faecalis by broth microdilution method; in short: as §1
[21] = system: Enterococcus faecalis; assay: Antimicrobial activity against vancomycin-susceptible Enterococcus faecalis by broth microdilution method; in short: as §1
[22] = system: Enterococcus faecium; assay: Antimicrobial activity against Enterococcus faecium by broth microdilution method; in short: as §1
[23] = system: Enterococcus faecium; assay: Antimicrobial activity against vancomycin-susceptible Enterococcus faecium by broth microdilution method; in short: as §1
[24] = system: Corynebacterium jeikeium; assay: Antimicrobial activity against Corynebacterium jeikeium by broth microdilution method; in short: as §1
[25] = system: Listeria monocytogenes; assay: Antimicrobial activity against Listeria monocytogenes by broth microdilution method; in short: as §1
[26] = system: Streptococcus agalactiae; assay: Antimicrobial activity against Streptococcus agalactiae by broth microdilution method
In short: (§4)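 Streptococcal isolates were tested by CLSI broth microdilution in cation-adjusted Mueller-Hinton broth supplemented with 3% lysed horse blood. The read-out was the MIC, with MIC90 (μg/ml) reported per group. Ceftriaxone, levofloxacin and imipenem served as comparators.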

[27] = system: Streptococcus pneumoniae; assay: Antimicrobial activity against levofloxacin-resistant Streptococcus pneumoniae by broth microdilution method
In short: (§5)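 CLSI broth microdilution in cation-adjusted Mueller-Hinton broth with 3% lysed horse blood, against streptococcal clinical isolates of the stated phenotype. Ceftaroline was compared with ceftriaxone, levofloxacin and imipenem. Activity was expressed as MICs (MIC90 in μg/ml).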

[28] = system: Streptococcus pneumoniae; assay: Antimicrobial activity against penicillin-resistant Streptococcus pneumoniae by broth microdilution method; in short: as §5
[29] = system: Streptococcus pneumoniae; assay: Antimicrobial activity against penicillin-intermediate Streptococcus pneumoniae by broth microdilution method; in short: as §5
[30] = system: Streptococcus pneumoniae; assay: Antimicrobial activity against penicillin-susceptible Streptococcus pneumoniae by broth microdilution method; in short: as §4
[31] = system: Streptococcus pyogenes; assay: Antimicrobial activity against macrolide-resistant Streptococcus pyogenes by broth microdilution method; in short: as §5
[32] = system: Streptococcus pyogenes; assay: Antimicrobial activity against macrolide-susceptible Streptococcus pyogenes by broth microdilution method; in short: as §5
[33] = system: Streptococcus viridans; assay: Antimicrobial activity against Streptococcus viridans group clinical isolate by broth microdilution method; in short: as §4
[34] = system: Klebsiella aerogenes; assay: Antimicrobial activity against ESBL-negative Enterobacter aerogenes by broth microdilution method; in short: as §1
[35] = system: Enterobacter cloacae; assay: Antimicrobial activity against ESBL-negative Enterobacter cloacae by broth microdilution method; in short: as §1
[36] = system: Escherichia coli; assay: Antimicrobial activity against ESBL-negative Escherichia coli by broth microdilution method; in short: as §1
[37] = system: Escherichia coli; assay: Antimicrobial activity against ESBL-positive Escherichia coli by broth microdilution method; in short: as §1
[38] = system: Klebsiella pneumoniae; assay: Antimicrobial activity against ESBL-negative Klebsiella pneumoniae by broth microdilution method; in short: as §1
[39] = system: Klebsiella pneumoniae; assay: Antimicrobial activity against ESBL-positive Klebsiella pneumoniae by broth microdilution method; in short: as §1
[40] = system: Morganella morganii; assay: Antimicrobial activity against Morganella morganii by broth microdilution method; in short: as §1
[41] = system: Proteus mirabilis; assay: Antimicrobial activity against Proteus mirabilis by broth microdilution method; in short: as §1
[42] = system: Providencia rettgeri; assay: Antimicrobial activity against Proteus rettgeri by broth microdilution method; in short: as §1

In the case of `CO/N=C(\C(=O)N[C@@H]1C(=O)N2C(C(=O)O)=C(CSc3nc(=O)c(O)nn3C)CS[C@H]12)c1csc(N)n1` [CEFTRIAXONE], the MIC50 [1] is reported as 0.06 µg/mL (≈ 0.108 µM), the MIC90 [1] is reported as 0.25 µg/mL (≈ 0.451 µM) and the MIC50 [2] is reported as 1 µg/mL (≈ 1.8 µM). It also gave an MIC90 [2] of over 32 µg/mL, an MIC50 [3] of 0.25 µg/mL (≈ 0.451 µM) and an MIC90 [3] of 2 µg/mL (≈ 3.61 µM). It also gave an MIC [4] of 0.03 µg/mL (≈ 0.0541 µM), an MIC50 [4] of 0.03 µg/mL (≈ 0.0541 µM) and an MIC90 [4] of 0.06 µg/mL (≈ 0.108 µM). The MIC50 [5] was 0.06 µg/mL (≈ 0.108 µM), the MIC90 [5] was over 32 µg/mL and the MIC50 [6] was over 32 µg/mL. For the same compound, the MIC90 [6] was over 32 µg/mL, the MIC50 [7] was over 32 µg/mL and the MIC90 [7] was over 32 µg/mL. The MIC [8] was 16 µg/mL (≈ 28.9 µM), the MIC50 [9] was over 32 µg/mL and the MIC90 [9] was over 32 µg/mL. It also gave an MIC50 [10] of 0.5 µg/mL (≈ 0.902 µM), an MIC90 [10] of 1 µg/mL (≈ 1.8 µM) and an MIC [11] of 0.015 µg/mL (≈ 0.027 µM). For the same compound, the MIC50 [11] was 0.015 µg/mL (≈ 0.027 µM), the MIC90 [11] was 0.015 µg/mL (≈ 0.027 µM) and the MIC [12] was 0.015 µg/mL (≈ 0.027 µM). For the same compound, the MIC50 [12] was 0.015 µg/mL (≈ 0.027 µM), the MIC90 [12] was 0.015 µg/mL (≈ 0.027 µM) and the MIC50 [13] was 0.12 µg/mL (≈ 0.216 µM). It also gave an MIC90 [13] of 0.12 µg/mL (≈ 0.216 µM), an MIC50 [14] of 32 µg/mL (≈ 57.7 µM) and an MIC50 [15] of 4 µg/mL (≈ 7.21 µM). It also gave an MIC90 [15] of 4 µg/mL (≈ 7.21 µM), an MIC50 [16] of over 32 µg/mL and an MIC90 [16] of over 32 µg/mL. For the same compound, the MIC [17] was over 32 µg/mL, the MIC50 [18] was 16 µg/mL (≈ 28.9 µM) and the MIC90 [18] was over 32 µg/mL. The MIC50 [19] was 2 µg/mL (≈ 3.61 µM), the MIC90 [19] was 8 µg/mL (≈ 14.4 µM) and the MIC50 [20] was over 32 µg/mL. For the same compound, the MIC90 [20] was over 32 µg/mL, the MIC [21] was over 32 µg/mL and the MIC50 [21] was over 32 µg/mL. It also gave an MIC90 [21] of over 32 µg/mL, an MIC [22] of over 32 µg/mL and an MIC50 [22] of over 32 µg/mL. For the same compound, the MIC90 [22] was over 32 µg/mL, the MIC50 [23] was over 32 µg/mL and the MIC90 [23] was over 32 µg/mL. The MIC50 [24] was over 32 µg/mL, the MIC90 [24] was over 32 µg/mL and the MIC50 [25] was over 32 µg/mL. For the same compound, the MIC90 [25] was over 32 µg/mL, the MIC [26] was 0.06 µg/mL (≈ 0.108 µM) and the MIC50 [26] was 0.06 µg/mL (≈ 0.108 µM). It also gave an MIC90 [26] of 0.12 µg/mL (≈ 0.216 µM), an MIC50 [27] of 0.25 µg/mL (≈ 0.451 µM) and an MIC90 [27] of 2 µg/mL (≈ 3.61 µM). For the same compound, the MIC50 [28] was 2 µg/mL (≈ 3.61 µM), the MIC90 [28] was 8 µg/mL (≈ 14.4 µM) and the MIC50 [29] was 0.25 µg/mL (≈ 0.451 µM). It also gave an MIC90 [29] of 0.5 µg/mL (≈ 0.902 µM), an MIC50 [30] of 0.03 µg/mL (≈ 0.0541 µM) and an MIC90 [30] of 0.06 µg/mL (≈ 0.108 µM). It also gave an MIC [31] of 0.015 µg/mL (≈ 0.027 µM), an MIC50 [31] of 0.015 µg/mL (≈ 0.027 µM) and an MIC90 [31] of 0.03 µg/mL (≈ 0.0541 µM). For the same compound, the MIC [32] was 0.015 µg/mL (≈ 0.027 µM), the MIC50 [32] was 0.015 µg/mL (≈ 0.027 µM) and the MIC90 [32] was 0.03 µg/mL (≈ 0.0541 µM). For the same compound, the MIC50 [33] was 0.12 µg/mL (≈ 0.216 µM), the MIC90 [33] was 1 µg/mL (≈ 1.8 µM) and the MIC50 [34] was 0.12 µg/mL (≈ 0.216 µM). The MIC90 [34] was over 32 µg/mL, the MIC50 [35] was 0.25 µg/mL (≈ 0.451 µM) and the MIC90 [35] was 0.5 µg/mL (≈ 0.902 µM). The MIC50 [36] was 0.06 µg/mL (≈ 0.108 µM), the MIC90 [36] was 0.25 µg/mL (≈ 0.451 µM) and the MIC50 [37] was over 32 µg/mL. The MIC90 [37] was over 32 µg/mL, the MIC50 [38] was 0.06 µg/mL (≈ 0.108 µM) and the MIC90 [38] was 0.12 µg/mL (≈ 0.216 µM). The MIC50 [39] was 32 µg/mL (≈ 57.7 µM), the MIC90 [39] was over 32 µg/mL and the MIC50 [40] was 0.5 µg/mL (≈ 0.902 µM). For the same compound, the MIC90 [40] was 32 µg/mL (≈ 57.7 µM), the MIC [41] was 0.015 µg/mL (≈ 0.027 µM) and the MIC50 [41] was 0.015 µg/mL (≈ 0.027 µM). For the same compound, the MIC90 [41] was 0.015 µg/mL (≈ 0.027 µM), the MIC50 [42] was 0.06 µg/mL (≈ 0.108 µM) and the MIC90 [42] was 0.25 µg/mL (≈ 0.451 µM).
